# Test results published in ChEMBL document CHEMBL3997769, “Discovery and preclinical evaluation of 7-benzyl-N-(substituted)-pyrrolo[3,2-d]pyrimidin-4-amines as single agents with microtubule targeting effects along with triple-acting angiokinase inhibition as antitumor agents” (Bioorg Med Chem, 2017).
# Columns and labels:
# [1] = Inhibition of bovine brain tubulin assembly preincubated for 15 mins followed by GTP addition measured for 20 mins by spectrophotometric method; design: species or system Bos taurus
# [2] = test system: CCRF-CEM; test: Growth inhibition of human CCRF-CEM cells incubated for 48 hrs by sulforhodamine B assay; assay type: functional
# [3] = species: Bos taurus; test: Displacement of [3H]colchicine from bovine brain tubulin at 5 uM measured after 10 mins by liquid scintillation counting method relative to control
# [4] = test system: HeLa; test: Growth inhibition of human HeLa cells measured after 96 hrs by sulforhodamine B assay; assay type: functional, cell-based
# Method in brief: (§1)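 Exposed 96 h to varying compound concentrations in 0.5% DMSO. Cell protein measured by sulforhodamine B; IC50 = concentration halving the increase in cell protein versus untreated cultures.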
# [5] = test system: HL-60(TB); test: Growth inhibition of human HL-60(TB) cells incubated for 48 hrs by sulforhodamine B assay; assay type: functional; settings: HL-60, 48 h
# [6] = test system: K562; test: Growth inhibition of human K562 cells incubated for 48 hrs by sulforhodamine B assay; assay type: functional; settings: K562, 48 h
# [7] = test system: MOLT-4; test: Growth inhibition of human MOLT4 cells incubated for 48 hrs by sulforhodamine B assay; assay type: functional; settings: MOLT-4, 48 h
# [8] = test system: RPMI-8226; test: Growth inhibition of human RPMI8226 cells incubated for 48 hrs by sulforhodamine B assay; assay type: functional; settings: RPMI-8226, 48 h
# [9] = test system: SR; test: Growth inhibition of human SR cells incubated for 48 hrs by sulforhodamine B assay; assay type: functional
# [10] = test system: A549; test: Growth inhibition of human A549/ATCC cells incubated for 48 hrs by sulforhodamine B assay; assay type: functional; settings: A549, 48 h
# [11] = test system: EKVX; test: Growth inhibition of human EKVX cells incubated for 48 hrs by sulforhodamine B assay; assay type: functional
# [12] = test system: HOP-62; test: Growth inhibition of human HOP62 cells incubated for 48 hrs by sulforhodamine B assay; assay type: functional; settings: HOP-62, 48 h
# [13] = test system: HOP-92; test: Growth inhibition of human HOP92 cells incubated for 48 hrs by sulforhodamine B assay; assay type: functional; settings: HOP-92, 48 h
# [14] = test system: NCI-H226; test: Growth inhibition of human NCI-H226 cells incubated for 48 hrs by sulforhodamine B assay; assay type: functional; settings: NCI-H226, 48 h
# [15] = test system: NCI-H23; test: Growth inhibition of human NCI-H23 cells incubated for 48 hrs by sulforhodamine B assay; assay type: functional; settings: NCI-H23, 48 h
# [16] = test system: NCI-H322M; test: Growth inhibition of human NCI-H322M cells incubated for 48 hrs by sulforhodamine B assay; assay type: functional
# [17] = test system: NCI-H460; test: Growth inhibition of human NCI-H460 cells incubated for 48 hrs by sulforhodamine B assay; assay type: functional; settings: NCI-H460, 48 h
# [18] = test system: NCI-H522; test: Growth inhibition of human NCI-H522 cells incubated for 48 hrs by sulforhodamine B assay; assay type: functional; settings: NCI-H522, 48 h
# [19] = test system: COLO 205; test: Growth inhibition of human COLO205 cells incubated for 48 hrs by sulforhodamine B assay; assay type: functional; settings: COLO 205, 48 h
# [20] = test system: HCC 2998; test: Growth inhibition of human HCC2998 cells incubated for 48 hrs by sulforhodamine B assay; assay type: functional; settings: HCC 2998, 48 h
# [21] = test system: HCT-116; test: Growth inhibition of human HCT116 cells incubated for 48 hrs by sulforhodamine B assay; assay type: functional; settings: HCT-116, 48 h
# [22] = test system: HCT-15; test: Growth inhibition of human HCT15 cells incubated for 48 hrs by sulforhodamine B assay; assay type: functional; settings: HCT-15, 48 h
# [23] = test system: KM12; test: Growth inhibition of human KM12 cells incubated for 48 hrs by sulforhodamine B assay; assay type: functional; settings: KM12, 48 h
# [24] = test system: SW-620; test: Growth inhibition of human SW620 cells incubated for 48 hrs by sulforhodamine B assay; assay type: functional; settings: SW-620, 48 h
# [25] = test system: SF-268; test: Growth inhibition of human SF268 cells incubated for 48 hrs by sulforhodamine B assay; assay type: functional; settings: SF-268, 48 h
# [26] = test system: SF-295; test: Growth inhibition of human SF295 cells incubated for 48 hrs by sulforhodamine B assay; assay type: functional; settings: SF-295, 48 h
# [27] = test system: SF-539; test: Growth inhibition of human SF539 cells incubated for 48 hrs by sulforhodamine B assay; assay type: functional; settings: SF-539, 48 h
# [28] = test system: SNB-19; test: Growth inhibition of human SNB19 cells incubated for 48 hrs by sulforhodamine B assay; assay type: functional; settings: SNB-19, 48 h
# [29] = test system: SNB-75; test: Growth inhibition of human SNB75 cells incubated for 48 hrs by sulforhodamine B assay; assay type: functional; settings: SNB-75, 48 h
# [30] = test system: U-251; test: Growth inhibition of human U251 cells incubated for 48 hrs by sulforhodamine B assay; assay type: functional; settings: U-251, 48 h
# [31] = test system: LOX IMVI; test: Growth inhibition of human LOXIMVI cells incubated for 48 hrs by sulforhodamine B assay; assay type: functional
# [32] = test system: Malme-3M; test: Growth inhibition of human MALME-3M cells incubated for 48 hrs by sulforhodamine B assay; assay type: functional
# [33] = test system: M14; test: Growth inhibition of human M14 cells incubated for 48 hrs by sulforhodamine B assay; assay type: functional; settings: M14, 48 h
# [34] = test system: MDA-MB-435; test: Growth inhibition of human MDA-MB-435 cells incubated for 48 hrs by sulforhodamine B assay; assay type: functional; settings: MDA-MB-435, 48 h
# [35] = test system: SK-MEL-28; test: Growth inhibition of human SK-MEL-28 cells incubated for 48 hrs by sulforhodamine B assay; assay type: functional; settings: SK-MEL-28, 48 h
# [36] = test system: SK-MEL-5; test: Growth inhibition of human SK-MEL-5 cells incubated for 48 hrs by sulforhodamine B assay; assay type: functional; settings: SK-MEL-5, 48 h
# [37] = test system: UACC-257; test: Growth inhibition of human UACC257 cells incubated for 48 hrs by sulforhodamine B assay; assay type: functional; settings: UACC-257, 48 h
# [38] = test system: UACC-62; test: Growth inhibition of human UACC62 cells incubated for 48 hrs by sulforhodamine B assay; assay type: functional; settings: UACC-62, 48 h
# [39] = test system: IGROV-1; test: Growth inhibition of human IGROV1 cells incubated for 48 hrs by sulforhodamine B assay; assay type: functional; settings: IGROV-1, 48 h
# [40] = test system: OVCAR-3; test: Growth inhibition of human OVCAR3 cells incubated for 48 hrs by sulforhodamine B assay; assay type: functional; settings: OVCAR-3, 48 h
# [41] = test system: OVCAR-4; test: Growth inhibition of human OVCAR4 cells incubated for 48 hrs by sulforhodamine B assay; assay type: functional; settings: OVCAR-4, 48 h
# [42] = test system: OVCAR-5; test: Growth inhibition of human OVCAR5 cells incubated for 48 hrs by sulforhodamine B assay; assay type: functional; settings: OVCAR-5, 48 h
# [43] = test system: OVCAR-8; test: Growth inhibition of human OVCAR8 cells incubated for 48 hrs by sulforhodamine B assay; assay type: functional; settings: OVCAR-8, 48 h
# [44] = test system: NCI/ADR-RES; test: Growth inhibition of human NCI/ADR-RES cells incubated for 48 hrs by sulforhodamine B assay; assay type: functional
# [45] = test system: SK-OV-3; test: Growth inhibition of human SKOV3 cells incubated for 48 hrs by sulforhodamine B assay; assay type: functional; settings: SK-OV-3, 48 h
# [46] = test system: 786-0; test: Growth inhibition of human 786-0 cells incubated for 48 hrs by sulforhodamine B assay; assay type: functional; settings: 786-0, 48 h
# [47] = test system: A498; test: Growth inhibition of human A498 cells incubated for 48 hrs by sulforhodamine B assay; assay type: functional; settings: A498, 48 h
# [48] = test system: ACHN; test: Growth inhibition of human ACHN cells incubated for 48 hrs by sulforhodamine B assay; assay type: functional
# [49] = test system: CAKI-1; test: Growth inhibition of human Caki1 cells incubated for 48 hrs by sulforhodamine B assay; assay type: functional; settings: CAKI-1, 48 h
# [50] = test system: RXF 393; test: Growth inhibition of human RXF393 cells incubated for 48 hrs by sulforhodamine B assay; assay type: functional; settings: RXF 393, 48 h
# [51] = test system: SN12C; test: Growth inhibition of human SN12C cells incubated for 48 hrs by sulforhodamine B assay; assay type: functional
# [52] = test system: TK-10; test: Growth inhibition of human TK10 cells incubated for 48 hrs by sulforhodamine B assay; assay type: functional; settings: TK-10, 48 h
# [53] = test system: UO-31; test: Growth inhibition of human UO31 cells incubated for 48 hrs by sulforhodamine B assay; assay type: functional; settings: UO-31, 48 h
# [54] = test system: DU-145; test: Growth inhibition of human DU145 cells incubated for 48 hrs by sulforhodamine B assay; assay type: functional; settings: DU-145, 48 h
# [55] = test system: MCF7; test: Growth inhibition of human MCF7 cells incubated for 48 hrs by sulforhodamine B assay; assay type: functional; settings: MCF7, 48 h
# [56] = test system: MDA-MB-231; test: Growth inhibition of human MDA-MB-231 cells incubated for 48 hrs by sulforhodamine B assay; assay type: functional; settings: MDA-MB-231, 48 h
# [57] = test system: Hs-578T; test: Growth inhibition of human Hs578T cells incubated for 48 hrs by sulforhodamine B assay; assay type: functional
# [58] = test system: BT-549; test: Growth inhibition of human BT549 cells incubated for 48 hrs by sulforhodamine B assay; assay type: functional; settings: BT-549, 48 h
# [59] = test system: T47D; test: Growth inhibition of human T47D cells incubated for 48 hrs by sulforhodamine B assay; assay type: functional
# [60] = test system: MDA-MB-468; test: Growth inhibition of human MDA-MB-468 cells incubated for 48 hrs by sulforhodamine B assay; assay type: functional; settings: MDA-MB-468, 48 h
# [61] = test system: HeLa; test: Growth inhibition of human HeLa cells over expressing beta3-tubulin measured after 96 hrs by sulforhodamine B assay; assay type: functional, cell-based; method in brief: as §1
# [62] = test system: OVCAR-8; test: Growth inhibition of human OVCAR8 cells measured after 96 hrs by sulforhodamine B assay; assay type: functional, cell-based; settings: OVCAR-8, 96 h
# [63] = test system: NCI/ADR-RES; test: Growth inhibition of human NCI/ADR-RES cells over expressing Pgp measured after 96 hrs by sulforhodamine B assay; assay type: functional, cell-based
# [64] = test system: A-431; test: Cytotoxicity against human A431 cells; assay type: functional, cell-based
# [65] = test system: Chorioallantoic membrane; test: Antiangiogenic activity in Leghorn chicken egg chorioallantoic membrane assessed as inhibition of human VEGF-165/bFGF-induced blood vessels formation measured after 40 hrs by microscopic method; assay type: functional, tissue-based; settings: Gallus gallus
structure (smiles),measurement,setting,value
COc1ccc2c(c1)CCCN2c1nc(N)nc2c(Cc3ccccc3)c[nH]c12,IC50,[1],13000 nM
COc1ccc2c(c1)CCCN2c1nc(C)nc2c(Cc3ccccc3)c[nH]c12,GI50,[2],226 nM
same,inhibition,[3],43%
same,IC50,[4],250 nM
same,GI50,[5],222 nM
same,GI50,[6],111 nM
same,GI50,[7],345 nM
same,GI50,[8],266 nM
same,GI50,[9],922 nM
same,GI50,[10],406 nM
same,GI50,[11],463 nM
same,GI50,[12],379 nM
same,GI50,[13],189 nM
same,GI50,[14],136 nM
same,GI50,[15],320 nM
same,GI50,[16],362 nM
same,GI50,[17],337 nM
same,GI50,[18],316 nM
same,GI50,[19],232 nM
same,GI50,[20],318 nM
same,GI50,[21],368 nM
same,GI50,[22],366 nM
same,GI50,[23],366 nM
same,GI50,[24],370 nM
same,GI50,[25],723 nM
same,GI50,[26],192 nM
same,GI50,[27],260 nM
same,GI50,[28],549 nM
same,GI50,[29],182 nM
same,GI50,[30],316 nM
same,GI50,[31],521 nM
same,GI50,[32],330 nM
same,GI50,[33],252 nM
same,GI50,[34],341 nM
same,GI50,[35],368 nM
same,GI50,[36],325 nM
same,GI50,[37],108 nM
same,GI50,[38],659 nM
same,GI50,[39],440 nM
same,GI50,[40],285 nM
same,GI50,[41],468 nM
same,GI50,[42],543 nM
same,GI50,[43],487 nM
same,GI50,[44],265 nM
same,GI50,[45],423 nM
same,GI50,[46],934 nM
same,GI50,[47],197 nM
same,GI50,[48],830 nM
same,GI50,[49],341 nM
same,GI50,[50],212 nM
same,GI50,[51],618 nM
same,GI50,[52],123 nM
same,GI50,[53],390 nM
same,GI50,[54],383 nM
same,GI50,[55],248 nM
same,GI50,[56],641 nM
same,GI50,[57],582 nM
same,GI50,[58],755 nM
same,GI50,[59],128 nM
same,GI50,[60],153 nM
CC(=O)O[C@H]1C(=O)[C@@]2(C)[C@H]([C@H](OC(=O)c3ccccc3)[C@]3(O)C[C@H](OC(=O)[C@H](O)[C@@H](NC(=O)c4ccccc4)c4ccccc4)C(C)=C1C3(C)C)[C@]1(OC(C)=O)CO[C@@H]1C[C@@H]2O [PACLITAXEL],IC50,[4],5.3 nM
same,IC50,[61],16 nM
same,IC50,[62],5 nM
same,IC50,[63],2500 nM
COc1ccc(N(C)c2nc(N)nc3c(Cc4ccccc4)c[nH]c23)cc1,IC50,[1],> 20000 nM
same,IC50,[64],700 nM
same,IC50,[65],2300 nM
